Results of several laboratories.
Target: Eukaryotic translation initiation factor 2-alpha kinase 1 (EIF2AK1, Homo sapiens, UniProt Q9BQI3)

| Structure (SMILES) | read-out | technique | concentration | remaining binding [%] |
| --- | --- | --- | --- | --- |
| Cc1cnn2ncc(-c3ccnc(N(C)C)n3)c2c1 | binding | – | 1 µM | 84 |
| CNC(=O)[C@@H]1CC[C@@H](n2c(-c3ccc4cnccc4c3)nc3ccc(C(=O)NCc4cccc(C(N)=O)c4)cc32)C1 | binding | competition with immobilised ligand | 1 µM | 100 |
| Nc1cnc(N2CCc3cc(S(=O)(=O)Nc4c(F)cc(Cl)cc4F)cc(N4CCCC4=O)c32)nc1 | cell-free assay | competition with immobilised ligand | 1 µM | 94 |
| CN(C)c1nccc(-c2cnc3ncccn23)n1 | binding | – | 1 µM | 69 |
| O=C(NCC1CCOCC1)c1n[nH]cc1NC(=O)c1c(F)cccc1F | binding | competition with immobilised ligand | 1 µM | 87 |
| O=C(NCc1ncc(C(F)(F)F)cc1Cl)c1ccc2c(c1)C1(CCS(=O)(=O)CC1)[C@H](C1CC1)N2S(=O)(=O)c1ccc(F)cc1 | cell-free assay | competition with immobilised ligand | 1 µM | 86 |
| FC(F)(F)Oc1cccc(-c2cnc3ccc(-c4ccncc4)nn23)c1 | cell-free assay | competition with immobilised ligand | 5 µM | 88 |
| COc1cnc(Nc2cccc(S(N)(=O)=O)c2)nc1N1CCN(c2ccccc2)CC1 | binding | competition with immobilised ligand | 1 µM | 100 |
| CN(c1nccc(-c2cnn3ncccc23)n1)C1CC1 | binding | – | 1 µM | 100 |
| O=C(c1ccc(Nc2ncc(Cl)c(-c3ccc(Cl)s3)n2)cc1)N1CCC(N2CCCC2)CC1 | binding | competition with immobilised ligand | 1 µM | 86 |
| Cc1nc(N2CC[C@@H](O)C2)ncc1-c1cc(C(F)(F)F)cc2[nH]ncc12 | binding | competition with immobilised ligand | 1 µM | 98 |
| CCN1CCN(Cc2ccc(C(=O)Nc3ccc(C)c(Oc4ccc5c(c4)CC(=O)N5)c3)cc2C(F)(F)F)CC1 | binding | competition with immobilised ligand | 1 µM | 100 |
| C[C@H](c1ccc(F)cc1)N(Cc1cccc(C(=O)O)c1)C(=O)c1cnc2ccccc2c1 | cell-free assay | competition with immobilised ligand | 1 µM | 84 |
| CN(CCCC(F)(F)F)c1nccc(-c2cnn3ncccc23)n1 | binding | – | 1 µM | 100 |
| O=C(c1ccc(Nc2nccc(-c3cc4ccccc4s3)n2)cc1)N1CCC(N2CCCC2)CC1 | binding | competition with immobilised ligand | 1 µM | 100 |
| COc1ncc2cc3ccccc3nc2c1C#N | cell-free assay | competition with immobilised ligand | 5 µM | 100 |
| CC(=O)C1=C(C)N(c2cccc(C(F)(F)F)c2)C(=O)N[C@@H]1c1ccc(C#N)nc1 | cell-free assay | competition with immobilised ligand | 1 µM | 100 |
| CN(C)c1nccc(-c2cnn3ncccc23)n1 | binding | – | 1 µM | 100 |
| FC(F)(F)c1ccc2c(c1)nc(-c1cccnc1)n2C1CC1 | cell-free assay | competition with immobilised ligand | 1 µM | 100 |
| C[C@@H]1CCN(c2nccc(-c3cnn4ncccc34)n2)C1 | binding | – | 1 µM | 79 |
| Cc1cnc(Nc2ccc(C(=O)N3CCC(N4CCCC4)CC3)cc2)nc1-c1cc2ccccc2s1 | binding | competition with immobilised ligand | 1 µM | 100 |
| CO[C@@H](C)c1c(Nc2ccc([C@H](N(C)C(=O)C3CCS(=O)(=O)CC3)C(F)(F)F)cc2)cnc2cc(Cl)nn12 | cell-free assay | competition with immobilised ligand | 1 µM | 100 |
